Data taken from ChEMBL document CHEMBL1142960, “Synthesis and structure-activity relationships for 2,4-dinitrobenzamide-5-mustards as prodrugs for the Escherichia coli nfsB nitroreductase in gene therapy” (J Med Chem, 2007).
Values after ≈ are worked out from the molar mass of the structure shown.

Columns and labels:
[1] = Partition coefficient at pH 7.4 by shake-flask method; assay type: physicochemical; details: octanol/water
In short: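 Octanol-water partition coefficient by shake-flask at pH 7.4, reported with SEM.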

V79 [2] = assay: Antiproliferative activity against chinese hamster wild-type V79 NTR-ve cells after 18 hrs; assay type: functional, cell-based; details: Cricetulus griseus, V79, 18 h
V79 [3] = assay: Antiproliferative activity against chinese hamster V79 NTRpuro cells after 18 hrs; assay type: functional, cell-based; details: Cricetulus griseus, V79, 18 h
V79 [4] = assay: Selectivity ratio of IC50 for V79 NTR-ve cells to IC50 for V79 NTRpuro cells; assay type: functional, Cricetulus griseus
EMT6 [5] = assay: Antiproliferative activity against mouse wild type EMT6 NTR-ve cells after 18 hrs; assay type: functional, cell-based; details: EMT6, 18 h
EMT6 [6] = assay: Antiproliferative activity against mouse EMT6 NTRpuro cells after 18 hrs; assay type: functional, cell-based; details: EMT6, 18 h
EMT6 [7] = assay: Selectivity ratio of IC50 for EMT6 NTR-ve cells to IC50 forEMT6 NTRpuro cells; assay type: functional, Mus musculus
WiDr [8] = assay: Antiproliferative activity against human wild type WiDr NTR-ve cells after 18 hrs; assay type: functional, cell-based
WiDr [9] = assay: Antiproliferative activity against human WiDr NTRneo cells after 18 hrs; assay type: functional, cell-based
WiDr [10] = assay: Selectivity ratio of IC50 for WiDr NTR-ve cells to IC50 for WiDr NTRneo cells; assay type: functional, Homo sapiens
[11] = Antiproliferative activity against human wild type Skov3 NTR-ve cells after 18 hrs; assay type: functional, cell-based
V79 [12] = assay: Clonogenic survival of V79 NTRoua cells after 5 hrs by MCL assay; assay type: functional, Cricetulus griseus
[13] = Antiproliferative activity against human Skov3 NTRneo cells after 18 hrs; assay type: functional, cell-based; details: SK-OV-3, 18 h
[14] = Selectivity ratio of IC50 for Skov3 NTR-ve cells to IC50 for Skov3 NTRneo cells; assay type: functional, Homo sapiens
V79 [15] = assay: Clonogenic survival of 3% V79 NTRpuro cells in co-cultures with 97% V79 NTRoua after 5 hrs by MCL assay; assay type: functional, Cricetulus griseus
In short: (§1)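 Multicellular layer cocultures of 3% V79-NTRpuro activators and 97% V79oua NTR-ve targets (ouabain-resistant), exposed to prodrug for 5 h. MCLs were then trypsin-dissociated and plated in ouabain or puromycin selective media for clonogenic survival. C10 (10% survival) interpolated for activators and targets; AC/TC ratio derived. Mean with SEM or range over independent experiments.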

V79 [16] = assay: Clonogenic survival of 97% V79 NTRoua cells in co-cultures with 3% V79 NTRpuro cells after 5 hrs by MCL assay; assay type: functional, Cricetulus griseus; in short: as §1
[17] = Toxicity in ip dosed CD1 nude mouse in DMSO; assay type: organism-based; details: in vivo
In short: (§2)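 Maximum tolerated dose (MTD) determined in CD-1 nude mice after a single i.p. injection of prodrug, given in the vehicle named in each line.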

EMT6 [18] = assay: Antitumor activity against mixed mouse EMT6/EMT6 NTRpuro cells injected in CD1 nude mouse assessed as cell kill at 133 umol/kg, ip in DMSO after 18 hrs; assay type: functional
[19] = Solubility in alpha MEM; assay type: physicochemical
In short: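 Solubility (mM) in α-MEM with 5% fetal calf serum at ambient temperature, measured by HPLC.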

[20] = Stability in alpha MEM at 37 degC after 24 hrs; assay type: physicochemical; details: read-out: Stability
In short: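 Percent parent compound remaining, by HPLC, after holding in α-MEM with 5% fetal calf serum at 37 °C for 24 h.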

V79 [21] = assay: Clonogenic survival ratio of 3% V79 NTRpuro cells to 97% V79 NTRoua cells in co-culture; assay type: functional, Cricetulus griseus; in short: as §1
WiDr [22] = assay: Antitumor activity against mixed human 10% WiDr NTRneo/ 90% WiDr tumor cells injected in CD1 nude mouse assessed as growth delay at 1330 umol/kg, ip in DMSO; assay type: functional
In short: (§3)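 WiDr-NTRneo tumours (100% NTR+ve, or 1:9 NTR+ve:NTR-ve mixtures) in CD-1 nude mice, given a single i.p. dose at MTD. Read-out is median growth delay to 15 mm mean diameter, plus tumours not palpable 100 days after treatment. Aziridine given at 200 µmol/kg as positive control in every experiment.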

WiDr [23] = assay: Antitumor activity against human 100% WiDr NTRneo tumor cells injected in CD1 nude mouse assessed as growth delay at 1330 umol/kg, ip in DMSO; assay type: functional; in short: as §3
[24] = Toxicity in ip dosed CD1 nude mouse in DMSO/PEG; assay type: organism-based; details: in vivo; in short: as §2
EMT6 [25] = assay: Antitumor activity against mixed mouse EMT6/EMT6 NTRpuro cells injected in CD1 nude mouse assessed as cell kill at 562 umol/kg, ip in DMSO/PEG after 18 hrs; assay type: functional
WiDr [26] = assay: Antitumor activity against mixed human 10% WiDr NTRneo/ 90% WiDr tumor cells injected in CD1 nude mouse assessed as growth delay at 1780 umol/kg, ip in DMSO; assay type: functional; in short: as §3
WiDr [27] = assay: Antitumor activity against human 100% WiDr NTRneo tumor cells injected in CD1 nude mouse assessed as growth delay at 562 umol/kg, ip in DMSO/PEG; assay type: functional; in short: as §3
[28] = Toxicity in ip dosed CD1 nude mouse in DMA/PEG; assay type: organism-based; details: in vivo; in short: as §2
EMT6 [29] = assay: Antitumor activity against mixed mouse EMT6/EMT6 NTRpuro cells injected in CD1 nude mouse assessed as cell kill at 200 umol/kg, ip in DMA/PEG after 18 hrs; assay type: functional
WiDr [30] = assay: Antitumor activity against mixed human 10% WiDr NTRneo/ 90% WiDr tumor cells injected in CD1 nude mouse assessed as growth delay at 200 umol/kg, ip in DMA/PEG; assay type: functional; in short: as §3
WiDr [31] = assay: Antitumor activity against human 100% WiDr NTRneo tumor cells injected in CD1 nude mouse assessed as growth delay at 200 umol/kg, ip in DMA/PEG; assay type: functional; in short: as §3
EMT6 [32] = assay: Antitumor activity against mixed mouse EMT6/EMT6 NTRpuro cells injected in CD1 nude mouse assessed as cell kill at 133 umol/kg, ip in DMA/PEG after 18 hrs; assay type: functional

O=C(NO)c1cc(N(CCCl)CCCl)c([N+](=O)[O-])cc1[N+](=O)[O-]
logD [1]: 1.22
IC50 (V79 [2]): 51 µM
IC50 (V79 [3]): 1.36 µM
Ratio IC50 (V79 [4]): 42
IC50 (EMT6 [5]): 96 µM
IC50 (EMT6 [6]): 0.88 µM
Ratio IC50 (EMT6 [7]): 110
IC50 (WiDr [8]): 111 µM
IC50 (WiDr [9]): 2.01 µM
Ratio IC50 (WiDr [10]): 55
IC50 [11]: 200 µM
Activity (V79 [12]): >1400 µM
IC50 [13]: 1.57 µM
Ratio IC50 [14]: 124
Activity (V79 [15]): 43 µM
Activity (V79 [16]): >300 µM
MTD [17]: 133 µmol/kg
LCK (EMT6 [18]): 0.38
solubility [19]: 1400 µM (≈ 514 µg/mL)
remaining at 24 h [20]: 91%

CS(=O)(=O)OCCN(CCI)c1cc(C(N)=O)c([N+](=O)[O-])cc1[N+](=O)[O-]
logD [1]: 0.74
IC50 (V79 [2]): 101 µM
IC50 (V79 [3]): 0.29 µM
Ratio IC50 (V79 [4]): 311
IC50 (EMT6 [5]): 79 µM
IC50 (EMT6 [6]): 0.17 µM
Ratio IC50 (EMT6 [7]): 529
IC50 (WiDr [8]): 70 µM
IC50 (WiDr [9]): 0.41 µM
Ratio IC50 (WiDr [10]): 172
IC50 [11]: 97 µM
Activity (V79 [12]): >200 µM
IC50 [13]: 0.31 µM
Ratio IC50 [14]: 328
Activity (V79 [15]): 4.2 µM
Activity (V79 [16]): 12 µM
MTD [17]: 1330 µmol/kg
Ratio (V79 [21]): 0.35
Activity (WiDr [22]): 15 days
solubility [19]: 200 µM (≈ 100 µg/mL)
remaining at 24 h [20]: 72%
Activity (WiDr [23]): >82 days

O=C(NCCCO)c1cc(N(CCBr)CCBr)c([N+](=O)[O-])cc1[N+](=O)[O-]
logD [1]: 1.81
IC50 (V79 [2]): 37 µM
IC50 (V79 [3]): 0.28 µM
Ratio IC50 (V79 [4]): 135
IC50 (EMT6 [5]): 66 µM
IC50 (EMT6 [6]): 0.05 µM
Ratio IC50 (EMT6 [7]): 1670
IC50 (WiDr [8]): 56 µM
IC50 (WiDr [9]): 0.25 µM
Ratio IC50 (WiDr [10]): 224
IC50 [11]: 72 µM
Activity (V79 [12]): 100 µM
IC50 [13]: 0.23 µM
Ratio IC50 [14]: 309
Activity (V79 [15]): 3 µM
Activity (V79 [16]): 7 µM
MTD [24]: 562 µmol/kg
MTD [17]: 1780 µmol/kg
LCK (EMT6 [25]): >3.44
Activity (WiDr [26]): 7 days
solubility [19]: 170 µM (≈ 84.7 µg/mL)
remaining at 24 h [20]: 83%
Activity (WiDr [27]): >83 days

NC(=O)c1cc(N(CCCl)CCCl)c([N+](=O)[O-])cc1[N+](=O)[O-]
logD [1]: 1.52
IC50 (V79 [2]): 490 µM
IC50 (V79 [3]): 17 µM
Ratio IC50 (V79 [4]): 42
IC50 (EMT6 [5]): 442 µM
IC50 (EMT6 [6]): 1.85 µM
Ratio IC50 (EMT6 [7]): 261
IC50 (WiDr [8]): 703 µM
IC50 (WiDr [9]): 9.5 µM
Ratio IC50 (WiDr [10]): 93
IC50 [11]: 803 µM
Activity (V79 [12]): >1000 µM
IC50 [13]: 9.5 µM
Ratio IC50 [14]: 98
Activity (V79 [15]): 98 µM
Activity (V79 [16]): 120 µM
MTD [28]: 200 µmol/kg
LCK (EMT6 [29]): 2.29
Activity (WiDr [30]): 11 days
Activity (WiDr [31]): 29 days
solubility [19]: 750 µM (≈ 263 µg/mL)
remaining at 24 h [20]: 99%

CS(=O)(=O)OCCN(CCBr)c1cc(C(=O)NCC(O)CO)c([N+](=O)[O-])cc1[N+](=O)[O-] (centres undefined)
logD [1]: -0.05
IC50 (V79 [2]): 733 µM
IC50 (V79 [3]): 1 µM
Ratio IC50 (V79 [4]): 1660
IC50 (EMT6 [5]): 712 µM
IC50 (EMT6 [6]): 1.6 µM
Ratio IC50 (EMT6 [7]): 527
IC50 (WiDr [8]): 804 µM
IC50 (WiDr [9]): 3 µM
Ratio IC50 (WiDr [10]): 272
IC50 [11]: 1110 µM
Activity (V79 [12]): >1300 µM
IC50 [13]: 1.7 µM
Ratio IC50 [14]: 640
Activity (V79 [15]): 70 µM
Activity (V79 [16]): >1300 µM
MTD [17]: 1330 µmol/kg
Ratio (V79 [21]): <0.05
Activity (WiDr [22]): 9 days
solubility [19]: 1300 µM (≈ 688 µg/mL)
remaining at 24 h [20]: 63%
Activity (WiDr [23]): 55 days

O=C(NCCO)c1cc(N(CCCl)CCCl)c([N+](=O)[O-])cc1[N+](=O)[O-]
logD [1]: 1.38
IC50 (V79 [2]): 312 µM
IC50 (V79 [3]): 12 µM
Ratio IC50 (V79 [4]): 59
IC50 (EMT6 [5]): 570 µM
IC50 (EMT6 [6]): 1.52 µM
Ratio IC50 (EMT6 [7]): 386
IC50 (WiDr [8]): 666 µM
IC50 (WiDr [9]): 10 µM
Ratio IC50 (WiDr [10]): 65
IC50 [11]: 1250 µM
Activity (V79 [12]): >1000 µM
IC50 [13]: 5.9 µM
Ratio IC50 [14]: 230
Activity (V79 [15]): 95 µM
Activity (V79 [16]): 210 µM
MTD [28]: 133 µmol/kg
LCK (EMT6 [32]): >2.02
solubility [19]: 1000 µM (≈ 395 µg/mL)

NC(=O)c1cc(N2CC2)c([N+](=O)[O-])cc1[N+](=O)[O-] [TRETAZICAR]
logD [1]: 0.14
IC50 (V79 [2]): 374 µM
IC50 (V79 [3]): 0.26 µM
Ratio IC50 (V79 [4]): 2090
IC50 (EMT6 [5]): 83 µM
IC50 (EMT6 [6]): 0.098 µM
Ratio IC50 (EMT6 [7]): 947
IC50 (WiDr [8]): 54.5 µM
IC50 (WiDr [9]): 1.14 µM
Ratio IC50 (WiDr [10]): 51.1
IC50 [11]: 174 µM
Activity (V79 [12]): 1400 µM
IC50 [13]: 0.64 µM
Ratio IC50 [14]: 317
Activity (V79 [15]): 23 µM
Activity (V79 [16]): 173 µM
MTD [28]: 200 µmol/kg
LCK (EMT6 [29]): 3.16
Ratio (V79 [21]): 0.14
Activity (WiDr [30]): 14 days
Activity (WiDr [31]): >88 days
